In brackets after ≈: the same amount, converted by molar mass.
How the values were obtained:
Assay type in all cases: functional
Staphylococcus aureus [1] = assay: Antibacterial activity against Staphylococcus aureus NCIM 5021 at 100 ug/disk after 24 hrs by agar disc-diffusion method; conditions: NCIM 5021, 24 h, read-out: DIZ
Method in brief: (§1)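 Sterile 6 mm filter-paper discs are soaked in compound solution in DMSO and placed on nutrient agar plates already inoculated with each organism. Plates are incubated at 37 °C. The diameter of the growth-inhibition zone is read after 24 h for bacteria and after 48 h for fungi.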

Bacillus subtilis [2] = assay: Antibacterial activity against Bacillus subtilis NCIM 2063 at 100 ug/disk after 24 hrs by agar disc-diffusion method; conditions: NCIM 2063, 24 h, read-out: DIZ; method in brief: as §1
Klebsiella pneumoniae [3] = assay: Antibacterial activity against Klebsiella pneumoniae NCIM 2957 at 100 ug/disk after 24 hrs by agar disc-diffusion method; conditions: NCIM 2957, 24 h, read-out: DIZ; method in brief: as §1
Proteus vulgaris [4] = assay: Antibacterial activity against Proteus vulgaris NCIM 2027 at 100 ug/disk after 24 hrs by agar disc-diffusion method; conditions: NCIM 2027, 24 h, read-out: DIZ; method in brief: as §1
Fusarium solani [5] = assay: Antifungal activity against Fusarium solani NCIM 1330 at 100 ug/disk after 48 hrs by agar disc-diffusion method; conditions: NCIM 1330, 48 h, read-out: DIZ; method in brief: as §1
Curvularia lunata [6] = assay: Antifungal activity against Curvularia lunata NCIM 716 at 100 ug/disk after 48 hrs by agar disc-diffusion method; conditions: NCIM 716, 48 h, read-out: DIZ; method in brief: as §1
Aspergillus niger [7] = assay: Antifungal activity against Aspergillus niger NCIM 596 at 100 ug/disk after 48 hrs by agar disc-diffusion method; conditions: NCIM 596, 48 h, read-out: DIZ; method in brief: as §1
Staphylococcus aureus [8] = assay: Antibacterial activity against Staphylococcus aureus NCIM 5021 at 200 ug/disk after 24 hrs by agar disc-diffusion method; conditions: NCIM 5021, 24 h, read-out: DIZ; method in brief: as §1
Bacillus subtilis [9] = assay: Antibacterial activity against Bacillus subtilis NCIM 2063 at 200 ug/disk after 24 hrs by agar disc-diffusion method; conditions: NCIM 2063, 24 h, read-out: DIZ; method in brief: as §1
Klebsiella pneumoniae [10] = assay: Antibacterial activity against Klebsiella pneumoniae NCIM 2957 at 200 ug/disk after 24 hrs by agar disc-diffusion method; conditions: NCIM 2957, 24 h, read-out: DIZ; method in brief: as §1
Proteus vulgaris [11] = assay: Antibacterial activity against Proteus vulgaris NCIM 2027 at 200 ug/disk after 24 hrs by agar disc-diffusion method; conditions: NCIM 2027, 24 h, read-out: DIZ; method in brief: as §1
Fusarium solani [12] = assay: Antifungal activity against Fusarium solani NCIM 1330 at 200 ug/disk after 48 hrs by agar disc-diffusion method; conditions: NCIM 1330, 48 h, read-out: DIZ; method in brief: as §1
Curvularia lunata [13] = assay: Antifungal activity against Curvularia lunata NCIM 716 at 200 ug/disk after 48 hrs by agar disc-diffusion method; conditions: NCIM 716, 48 h, read-out: DIZ; method in brief: as §1
Aspergillus niger [14] = assay: Antifungal activity against Aspergillus niger NCIM 596 at 200 ug/disk after 48 hrs by agar disc-diffusion method; conditions: NCIM 596, 48 h, read-out: DIZ; method in brief: as §1
Staphylococcus aureus [15] = assay: Antibacterial activity against Staphylococcus aureus NCIM 5021 after 24 hrs by microdilution susceptibility method; conditions: NCIM 5021, 24 h
Method in brief: (§2)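 This is a microdilution susceptibility test. Organism suspensions are inoculated into wells holding the dilution series, then incubated at 36 °C for 24 h (bacteria) or 48 h (fungi). MIC is the lowest concentration giving no turbidity, i.e. complete inhibition of visible growth.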

Bacillus subtilis [16] = assay: Antibacterial activity against Bacillus subtilis NCIM 2063 after 24 hrs by microdilution susceptibility method; conditions: NCIM 2063, 24 h; method in brief: as §2
Fusarium solani [17] = assay: Antifungal activity against Fusarium solani NCIM 1330 after 48 hrs by microdilution susceptibility method; conditions: NCIM 1330, 48 h; method in brief: as §2
Curvularia lunata [18] = assay: Antifungal activity against Curvularia lunata NCIM 716 after 48 hrs by microdilution susceptibility method; conditions: NCIM 716, 48 h; method in brief: as §2
Aspergillus niger [19] = assay: Antifungal activity against Aspergillus niger NCIM 596 after 48 hrs by microdilution susceptibility method; conditions: NCIM 596, 48 h; method in brief: as §2

Structure (SMILES) | zone of inhibition at 100 µg/disc (Staphylococcus aureus [1]) [mm] | zone of inhibition at 100 µg/disc (Bacillus subtilis [2]) [mm] | zone of inhibition at 100 µg/disc (Klebsiella pneumoniae [3]) [mm] | zone of inhibition at 100 µg/disc (Proteus vulgaris [4]) [mm] | zone of inhibition at 100 µg/disc (Fusarium solani [5]) [mm] | zone of inhibition at 100 µg/disc (Curvularia lunata [6]) [mm] | zone of inhibition at 100 µg/disc (Aspergillus niger [7]) [mm] | zone of inhibition at 200 µg/disc (Staphylococcus aureus [8]) [mm] | zone of inhibition at 200 µg/disc (Bacillus subtilis [9]) [mm] | zone of inhibition at 200 µg/disc (Klebsiella pneumoniae [10]) [mm] | zone of inhibition at 200 µg/disc (Proteus vulgaris [11]) [mm] | zone of inhibition at 200 µg/disc (Fusarium solani [12]) [mm] | zone of inhibition at 200 µg/disc (Curvularia lunata [13]) [mm] | zone of inhibition at 200 µg/disc (Aspergillus niger [14]) [mm] | MIC (Staphylococcus aureus [15]) [µg/mL] | MIC (Bacillus subtilis [16]) [µg/mL] | MIC (Fusarium solani [17]) [µg/mL] | MIC (Curvularia lunata [18]) [µg/mL] | MIC (Aspergillus niger [19]) [µg/mL]
O=S(=O)(Cc1nnc(-c2ccccc2Cl)o1)c1ccc(Cl)cc1 | 15 | 16 | 14 | 16 | 16 | 17 | 15 | 18 | 17 | 17 | 19 | 19 | 19 | 16 | 400 (≈ 1080 µM) | 400 (≈ 1080 µM) | 400 (≈ 1080 µM) | 400 (≈ 1080 µM) | –
O=S(=O)(Cc1nnc(-c2ccccc2Cl)o1)c1ccccc1 | 14 | 16 | 12 | 14 | 16 | 18 | 15 | 16 | 17 | 15 | 17 | 20 | 22 | 17 | – | – | – | – | –
CC(=O)N1CCN(c2ccc(OCC3COC(Cn4ccnc4)(c4ccc(Cl)cc4Cl)O3)cc2)CC1 (stereo not given) [KETOCONAZOLE] | – | – | – | – | 38 | 41 | 36 | – | – | – | – | 42 | 44 | 39 | – | – | 12.5 (≈ 23.5 µM) | 6.25 (≈ 11.8 µM) | 6.25 (≈ 11.8 µM)
Nn1c(CS(=O)(=O)c2ccccc2)nnc1-c1ccccc1 | 16 | 14 | 15 | 16 | 22 | 20 | 19 | 18 | 17 | 18 | 18 | 25 | 24 | 22 | 400 (≈ 1270 µM) | 400 (≈ 1270 µM) | 400 (≈ 1270 µM) | 400 (≈ 1270 µM) | –
O=S(=O)(Cc1nnc(-c2ccccc2)o1)c1ccccc1 | 12 | 11 | 16 | 14 | 15 | 15 | 14 | 15 | 13 | 18 | 17 | 18 | 19 | 17 | – | – | – | – | –
O=S(=O)(Cc1nnc(-c2ccccc2)s1)c1ccc(Cl)cc1 | 20 | 18 | 15 | 16 | 18 | 19 | 16 | 23 | 23 | 17 | 19 | 21 | 21 | 19 | 400 (≈ 1140 µM) | 400 (≈ 1140 µM) | 400 (≈ 1140 µM) | 400 (≈ 1140 µM) | 400 (≈ 1140 µM)
O=S(=O)(Cc1nnc(-c2ccccc2)s1)c1ccccc1 | 19 | 15 | 16 | 18 | 18 | 16 | 15 | 21 | 17 | 18 | 20 | 22 | 19 | 17 | 400 (≈ 1260 µM) | 400 (≈ 1260 µM) | 400 (≈ 1260 µM) | 400 (≈ 1260 µM) | –

From ChEMBL document CHEMBL1137737, “Synthesis, antimicrobial and cytotoxic activities of 1,3,4-oxadiazoles, 1,3,4-thiadiazoles and 1,2,4-triazoles” (Eur J Med Chem, 2009)
